Most compounds without a hit are left out; they make up all but 4.9% or so of the library.
NF-kB neuron act: activators of NF-kB expression in neurons, primary screen, cell-based, HTS; human neuronal cells, NF-kB reporter expression; stronger effect = higher value; fold change at 12.5 µM; 1.6% of 190,000 active; AID 1239, 2008; in the data active = fold change above about 3.3
STAT1 inh: STAT1 signaling inhibitors, primary screen, cell-based, HTS, luciferase reporter; AID 920, 2007; NIH 3T3 STAT1-luciferase reporter, IFN-gamma, luminescence; 0.35% of 200,000 active; inhibition, % at 5.5 µM;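 active = inhibition above a set limit, the mean inhibition across all tested compounds plus 3 SD, cut at about 34% in these data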;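 note: 0% = IFN-gamma with DMSO and 100% = IFN-gamma with 300 µM nifuroxazide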
STAT1 act-1: STAT1 signaling activators, primary screen, cell-based, HTS, luciferase reporter; NIH 3T3 STAT1-luciferase reporter, IFN-gamma, luminescence; 100% = IFN-gamma alone, no compound; activation (% of control), % at 5.5 µM; 2.6% of 200,000 active;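 active = activation above the screen-wide mean activation plus 3 SD, cut at about 130% in these data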;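 note: raw ratio to IFN-gamma control signal so 100% means no change and 0% no light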
APP 5'UTR act: activators of APP 5'UTR luciferase reporter, primary screen, SH-SY5Y cells | 1% of 190,000 active | activation, % at 2 µM | SH-SY5Y APP 5'UTR luciferase reporter, luminescence; zero percent = DMSO vehicle wells;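 active = activation above a set limit, based on mean plus 3 SD of controls, cut at about 140% in these data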
STAT3 act-1: IL-6 driven STAT3 reporter potentiators, primary screen, U3A cells, luciferase, luminescence, MLSCN library; activation (% of control), % at 5.6 µM; 0.91% of 190,000 active; IL-6 STAT3-luciferase reporter; 100% = signal with IL-6 EC80 alone;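 active = activation above the screen-wide mean of compound activation plus 3 SD, cut at about 130% in these data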;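 note: 0% = background luminescence of wells with medium and substrate only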
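Test system: STAT3-luciferase reporter U3A cells; Detection: reporter luminescence signal; Times: 1 h compound pre-exposure, 6 h IL-6 stimulation, 37 °C; Benchmarks: IL-6-only high control; Also added: IL-6 stimulus at 33 ng/mL final.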
STAT3 blocker: IL-6 driven STAT3 reporter inhibitors, primary screen, U3A cells, luciferase, luminescence, MLSCN library | 0.89% of 190,000 active | IL-6 STAT3-luciferase reporter; host cell line lacks STAT1 | AID 862, 2007 | inhibition, % at 5.5 µM;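 active = inhibition above the mean inhibition across all screened compounds plus 3 SD, cut at about 44% in these data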;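 note: 0% = DMSO only wells and 100% = 100 µM nifuroxazide control wells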
STAT3 act-2: STAT3 reporter potentiators, retest of hits, confirmation, U3A cells, luciferase, luminescence; IL-6 potentiation; U3A cells lack STAT1; 100 means same as IL-6 alone; 64% of 1,200 active; AID 1267, 2008; potentiation (% of control), % at 5.7 µM; shares compounds with STAT3 act-1;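 active = percent activation of the STAT3 luciferase reporter above a set limit taken from the earlier primary screen, cut at about 130% in these data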;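 note: 0% = background signal of medium plus substrate and 100% = median of IL-6 with DMSO wells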
NFkB act 2: NF-kB reporter activators in human cells, counter-screen for STAT3 activator project | NF-kappaB reporter activation | shares compounds with STAT3 act-1 | activation (% of control), % at 5.7 µM | AID 1309, 2008 | 11% of 1,200 active; in the data active = activation above about 120%;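 note: reporter induced by TNF-alpha stimulation; 100% = median of stimulated DMSO wells and 0% = no signal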
STAT1 act-2: STAT1 reporter activators, IFN-gamma induced, counter-screen for STAT3 activator project, cell-based, NIH 3T3, luciferase luminescence; NIH 3T3 STAT1-luciferase reporter; shares compounds with STAT3 act-1; 13% of 1,200 active; activation (% of control), % at 5.7 µM;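 active = activation above the solvent-only control well mean plus 3 SD, set per screening run, cut at about 120% in these data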;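 note: 100% = IFN-gamma with DMSO median signal so 100% means no change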
Active calls of the source: *; . = no result shown.

SMILES	NF-kB neuron act	STAT1 inh	STAT1 act-1	APP 5'UTR act	STAT3 act-1	STAT3 blocker	STAT3 act-2	NFkB act 2	STAT1 act-2
CCSc1n[nH]c(=S)s1	1.2	1	98	-3	98	5	.	.	.
Cc1ccc(F)cc1NC(=O)CSc1ncccn1	1.1	-13	110	-3	103	4	.	.	.
CC(=O)Nc1cccc2c1C(=O)N(c1ccc(C)cc1)C2=O	1.6	-5	108	-8	160*	-67	163*	114	121*
O=C(CSc1ncccc1-c1nc2ccccc2[nH]1)NCc1ccco1	0.85	0	100	16	83	22	.	.	.
Cc1cc(SCC(=O)c2cc3ccccc3o2)nc2ccccc12	1.2	4	96	11	146*	-47	150*	107	95
C(=N\Nc1nc2ccccc2[nH]1)/c1ccccc1	1	-29	124	128	84	21	.	.	.
C=CCn1c(SC)nc2sc3c(c2c1=O)CCc1ccccc1-3	1.9	-9	108	13	115	-22	.	.	.
C/C(=N\NC(=O)Cn1ccc(C(F)(F)F)n1)c1ccco1	1.1	2	98	9	90	16	.	.	.
O=C(CCc1nc2ccccc2s1)Nc1cccnc1	0.99	0	100	-12	109	-6	.	.	.
CC(=O)c1cc(C#N)c(N2CCOCC2)nc1C	1.3	12	88	4	98	10	.	.	.
COc1ccc(-n2c(SCC(=O)NCc3ccco3)nc3c([nH]c4ccccc43)c2=O)cc1	1	17	84	11	154*	-54	137*	104	106
COCCCNC(=O)c1cc2c(-c3ccc(Cl)cc3)nn(C)c2s1	0.77	0	100	-4	151*	-50	143*	105	96
Cc1ccccc1OCC(=O)Nc1ccc2c(c1)OCO2	1.7	-11	110	27	91	13	.	.	.
CC(C)(C)NC(=O)CSC(=Nc1ccc(F)cc1)NC#N	1	8	93	21	96	8	.	.	.
CCOCCCNC(=O)C(NC(=O)Cc1c[nH]c2ccccc12)c1ccccc1 (stereo not drawn)	1	10	90	7	144*	-42	135*	104	98
Cc1ccccc1C1c2[nH]c3ccccc3c2CCN1CCCn1cccn1 (stereo not drawn)	0.96	6	92	-16	152*	-51	148*	104	90
C(=N\N(c1ccccc1)c1ccccc1)/c1ccc2c(c1)OCO2	1.1	-6	106	-14	108	-5	.	.	.
Fc1ccc2nc(Nc3nc4c(F)cccc4s3)sc2c1	1.3	-17	116	20	140*	-54	169*	120	130*
COc1ccc(C2=NOC(C(=O)N3CCOCC3)C2)cc1OC (stereo not drawn)	1.1	-7	107	4	105	-2	.	.	.
COCc1cc(=O)n2c(-c3ccccc3OC)n[nH]c2n1	0.87	-6	107	-6	145*	-49	159*	106	101
C/C(=N\Nc1nc2ccccc2[nH]1)c1cc2ccccc2o1	1	-8	107	106	143*	-49	176*	122*	134*
Cc1nc(/N=C(\N)NC(=O)c2ccccc2)nc2ccccc12	0.98	-2	102	15	177*	-78	168*	121*	116

Screening results from PubChem.
